An excerpt weighted towards active compounds, which were near 4.8% of everything screened.
Beta cell apopt = beta cell apoptosis inhibition; INS-1E cytokine-induced death, ATP luminescence, 48 h; percent of positive-control rescue, neutral wells zero; protection from apoptosis, % (test concentration not listed); hit rate 0.8% among 300,000;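 active = Every replicate reaches about 75%, or at least half do and their mean reaches it too, limit read from the data; inconclusive = At least half of replicates reach the limit but their mean does not; inactive = Under half of replicates reach the limit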;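 note: higher means more ATP so stronger rescue from cytokine killing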
T cruzi inh = T. cruzi replication inhibition | T. cruzi beta-gal in NIH3T3, luminescence, 90 h | inhibition, % (test concentration not listed) | hit rate 1.4% among 300,000;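 active = mean inhibition across valid replicates above about 55%, limit read from the data; inconclusive = mean below that limit but half or more replicates reach it; inactive = mean below it, under half of replicates reach it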;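 note: signal also drops with host cell toxicity which is not excluded here; higher percent means less beta-gal luminescence so fewer parasites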
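Read-out: Parasite load inhibition, % | Test system: Mouse NIH/3T3 fibroblasts infected with β-gal-expressing T. cruzi Tulahuen C4 | Amount: 5,000 cells/well | Medium: DMEM, 2% fetal bovine serum | Signal: GalScreen β-gal luminescence, detergent lysis, 60 min | Timing: 3 h attach, ≥90 h co-culture | Also added: Tulahuen C4 trypomastigotes, 5000/well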
CSC inhib = blocks cancer stem cells | cancer stem cell-like cells viability, luminescence | inhibition, % at 7.5 µM | hit rate 1.1% among 300,000; in the data active = inhibition above about 75%; inconclusive = no clear call, values can overlap the other calls; tested in HMLE shEcad cells
Efflux pump inh = blocks antifungal efflux pumps in multiplex yeast assay. S. cerevisiae Candida pump triplex, Nile Red efflux. inhibition, % at 10 µM. hit rate 0.44% among 330,000. AID 485275;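 active = plate passing quality check with inhibition over a set limit, or well fluorescence over plate mean plus 4 SD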;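 note: Nile Red retained in pooled yeast measured as flow cytometry median fluorescence; higher means more Nile Red kept so more efflux inhibition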
Mot1-301 SUMO = inhibitors of SUMOylation pathway: yeast Mot1-301 growth rescue | AID 2716 | hit rate 1% among 320,000 | growth rescue, % at 18.8 µM | S. cerevisiae Mot1-301 growth rescue, ATP luminescence, 38.5C; percent above DMSO median, 100 means doubled;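 active = every valid replicate shows activation above 250% relative to neutral control wells; inactive = the rest, any valid replicate at or below 250%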
WT yeast gro inh = growth inhibition of WT yeast, mitochondrial fusion screen; mitochondrial fusion phenotypic screen, WT strain; inhibition, % at 10 µM; hit rate 2.1% among 190,000; AID 1362; in the data active = inhibition above about 58%; tested in S. cerevisiae
Hits are given with their value; - = inactive; ? = inconclusive; . = no result shown.

SMILES	Beta cell apopt	T cruzi inh	CSC inhib	Efflux pump inh	Mot1-301 SUMO	WT yeast gro inh
Cc1c(C(=O)N2CCN(c3ccc(C(F)(F)F)cn3)CC2)oc2ccccc12	-	-	-	-	-	71
CCOC(=O)c1ccc(N2N=C(C)/C(=C/C=C/c3ccco3)C2=O)cc1	-	-	-	-	-	-
CC(C)CCN1C(=O)c2ccc(C(=O)Nc3c[nH]c(=O)[nH]c3=O)cc2C1=O	-	-	-	-	-	-
Nc1nc(-c2cccc(Br)c2)cs1	-	-	-	-	-	71
COC(=O)c1c(NC(=O)Cn2cnc([N+](=O)[O-])n2)sc2c1CCC(C)C2 (stereo unspecified)	-	58	-	-	-	-
O=c1cc(N2CCCCC2)c(-c2ccccc2)nn1Cc1ccccc1Cl	-	-	-	-	-	88
c1ccc(/N=C2\N=C(Nc3ccccn3)c3ccccc32)nc1	103	65	-	-	-	.
CC(C)/C=C1\CC/C(=C\c2cccnc2)C1=O	-	56	-	-	-	-
CC(C)c1c(C(=O)N/N=C/c2ccc3c(c2)OCO3)nnn1-c1nonc1N	-	-	-	-	-	.
COC(=O)c1cnc(N2CCCN(S(=O)(=O)c3ccccc3)CC2)nc1C(F)(F)F	-	-	-	-	-	.
CCCCCCCCn1c(=O)c(C(=O)OC)c(N)c2ccccc21	117	-	-	-	-	.
Cc1cc(C)n2nc(-c3ccsc3-n3c(C)ccc3C)cc2n1	-	55	-	-	-	-
COc1ccc2c(c1)c(C(=O)N/N=C/c1cccc(Br)c1)c(C)n2C	-	55	-	-	-	.
C=CCN(c1ccccc1)S(=O)(=O)c1cc2c(cc1C)NC(=O)CO2	-	-	.	-	-	.
S=C1NCCc2ccc(Cl)cc2C1c1ccccc1 (stereo unspecified)	-	.	-	-	-	71
COc1cc(CCN2C(=O)c3cccc4cccc(c34)C2=O)c(S(=O)(=O)N2CCCCCC2)cc1OC	-	57.7	-	-	-	-
N/C(Cn1cncn1)=N\NC(=O)C(=O)Nc1ccc(Cl)cc1Cl	-	-	-	-	-	-
Cc1cc(Cl)c(C)c(S(=O)(=O)Oc2ccccc2NC(=O)CCC(=O)O)c1Cl	-	.	-	-	-	.
C/C(C/C(C)=C1/SC(=S)NC1=O)=C1\SC(=S)NC1=O	.	.	.	.	.	-
COc1ccccc1C(CNC(=O)c1ccc(S(=O)(=O)N2CCCCC2)cc1)N(C)C (stereo unspecified)	-	.	-	-	-	.
Cc1ccc(C)c(Cn2c(O)c(N=NC(=S)Nc3ccccc3F)c3ccccc32)c1	-	67.0	-	-	-	-
COc1cccc(C(=O)C(C#N)=C(SC)SC)c1	-	-	83	-	-	.
COc1ccc(-c2csc(NC(=O)c3ccccc3NS(=O)(=O)c3ccc(F)c(F)c3)n2)cc1	86.7	-	114.0	-	-	87.3
Cc1csc(=O)n1CCC(=O)OCC(=O)Nc1ccc(F)c(F)c1F	-	-	-	-	-	.
CSc1nc2ccc(Cl)cc2[nH]1	-	-	-	-	-	-
SMILES	Beta cell apopt	T cruzi inh	CSC inhib	Efflux pump inh	Mot1-301 SUMO	WT yeast gro inh
Nc1ccc(SCC(=O)Nc2cccc([N+](=O)[O-])c2)cc1	-	-	-	-	-	-
COc1ccccc1N=CC=C1OC(C)(C)C(C)(C)O1	-	59	-	-	-	-
Cc1ccc(C(C[N+](=O)[O-])c2c(-c3ccccc3O)[nH][nH]c2=O)cc1 (stereo unspecified)	-	-	-	-	272	-
CCN(CC)S(=O)(=O)c1cc([N+](=O)[O-])ccc1NNC(=O)Nc1ccc(Cl)c(Cl)c1	113	60	-	-	-	-
CCOc1ccccc1C(=O)Nc1cc(OC)ccc1OC	-	-	-	-	-	63
Cc1cccc(C)c1OCc1cc(C(=O)N2CCN(c3ccc(F)cc3)CC2)no1	.	-	.	-	.	.
Clc1nssc1=Nc1ccc(Br)cc1	.	-	.	.	.	71
CCc1ccc(S(=O)(=O)Nc2ccc(O)c3ccccc23)cc1	?	-	92	-	-	.
C=CCNCCOCCOc1ccc(C)cc1Br	-	56	-	-	-	-
COc1ccc(Br)cc1C(=O)Nc1ccccc1N1CCCC1	-	-	-	-	-	.
CN1CN(C)C(c2ccncc2)=C1c1ccncc1	-	-	-	-	-	.
CC(=O)c1ccccc1NC(=O)Cn1c(=O)cnc2ccccc21	-	-	-	-	-	-
N=c1c(C(=O)NCCc2ccccc2)cc2c(=O)n3ccccc3nc2n1Cc1ccco1	.	-	-	-	-	.
O=c1[nH]c2ccccc2nc1NCc1ccccc1	-	-	-	-	-	.
Cc1c(O)ccc(-c2n[nH]c(C(=O)O)c2-c2nc3ccccc3s2)c1O	-	-	-	-	-	.
CN(C)Cc1c(C(=O)N/N=C/c2ccc(OCc3ccc(F)cc3)cc2)nnn1-c1nonc1N	-	-	-	-	-	.
O=C(Cn1ncc(Cl)c(Cl)c1=O)N1CCc2ccccc21	.	82	.	.	.	-
CC(C)(C)NC(=O)Cn1nnc(-c2ccc(OCc3c(F)cccc3Cl)cc2)n1	-	-	78	-	-	.
O=Cc1c(OCc2ccccc2)ccc2ccccc12	-	-	-	-	-	-
CC(=O)N1c2ccc(Cl)cc2C2C=CCC2C1c1cccc2ccccc12 (stereo unspecified)	-	.	78.1	-	-	-
CC(C)(C)NS(=O)(=O)c1ccc(NC(=O)C(Sc2ccccc2)c2ccccc2)cc1 (stereo unspecified)	-	56	-	-	.	-
Cc1cccc(OCC(=O)Nc2nc3ccc([N+](=O)[O-])cc3s2)c1	-	-	-	-	-	-
C[C@@H]1NC(=O)N(c2ccc(F)cc2)C1=O	-	-	-	-	-	.
Cc1ccc(Cl)cc1NC(=S)N1CCC(c2ccccc2)C1 (stereo unspecified)	-	-	-	-	-	59
Cc1ccc(NC(=O)c2ccc(Nc3c([N+](=O)[O-])cc([N+](=O)[O-])cc3[N+](=O)[O-])cc2)cc1	-	59	-	-	-	60
SMILES	Beta cell apopt	T cruzi inh	CSC inhib	Efflux pump inh	Mot1-301 SUMO	WT yeast gro inh
COCCCNC(=S)Nc1cc2oc3ccccc3c2cc1OC	-	-	-	-	-	.
Cc1ccc(-n2[nH]c(C)c(/C=N/Nc3ccc([N+](=O)[O-])cc3[N+](=O)[O-])c2=O)cc1C	-	-	-	-	-	70
COc1ccc(C2C(C#N)=C(SC)NC3=C2C(=O)CC(C)(C)C3)cc1 (stereo unspecified)	-	-	-	-	-	79
O=C1c2[nH]nc(-c3ccccc3O)c2C(c2ccc(F)cc2)N1Cc1ccco1 (stereo unspecified)	-	-	-	-	-	-
CCOc1ccc(S(=O)(=O)Nc2ccc3c(c2)OCO3)cc1	-	-	-	-	-	.
Cc1cccc(C)c1NC(=O)c1ccc([N+](=O)[O-])s1	-	-	-	-	-	-
CCOc1ccc(-n2c(SCC(=O)N3CCC(C(=O)O)CC3)nc3ccccc3c2=O)cc1	-	-	-	-	-	.

Compound activity as filed in PubChem BioAssay.
